From ChEMBL document CHEMBL1131626 (J Med Chem, 1998)
Each block holds one compound with its values, some of them ahead of it.

Tests used:
[1] = target: T1, Progesterone receptor (Mus musculus) (UniProt Q00175); test: Effect on pregnancy in mice as percent pregnant at 0.5 mg/mouse dose with simultaneous 0.5 mg RU-486 dose; type: functional
T1 sequence (whole entry): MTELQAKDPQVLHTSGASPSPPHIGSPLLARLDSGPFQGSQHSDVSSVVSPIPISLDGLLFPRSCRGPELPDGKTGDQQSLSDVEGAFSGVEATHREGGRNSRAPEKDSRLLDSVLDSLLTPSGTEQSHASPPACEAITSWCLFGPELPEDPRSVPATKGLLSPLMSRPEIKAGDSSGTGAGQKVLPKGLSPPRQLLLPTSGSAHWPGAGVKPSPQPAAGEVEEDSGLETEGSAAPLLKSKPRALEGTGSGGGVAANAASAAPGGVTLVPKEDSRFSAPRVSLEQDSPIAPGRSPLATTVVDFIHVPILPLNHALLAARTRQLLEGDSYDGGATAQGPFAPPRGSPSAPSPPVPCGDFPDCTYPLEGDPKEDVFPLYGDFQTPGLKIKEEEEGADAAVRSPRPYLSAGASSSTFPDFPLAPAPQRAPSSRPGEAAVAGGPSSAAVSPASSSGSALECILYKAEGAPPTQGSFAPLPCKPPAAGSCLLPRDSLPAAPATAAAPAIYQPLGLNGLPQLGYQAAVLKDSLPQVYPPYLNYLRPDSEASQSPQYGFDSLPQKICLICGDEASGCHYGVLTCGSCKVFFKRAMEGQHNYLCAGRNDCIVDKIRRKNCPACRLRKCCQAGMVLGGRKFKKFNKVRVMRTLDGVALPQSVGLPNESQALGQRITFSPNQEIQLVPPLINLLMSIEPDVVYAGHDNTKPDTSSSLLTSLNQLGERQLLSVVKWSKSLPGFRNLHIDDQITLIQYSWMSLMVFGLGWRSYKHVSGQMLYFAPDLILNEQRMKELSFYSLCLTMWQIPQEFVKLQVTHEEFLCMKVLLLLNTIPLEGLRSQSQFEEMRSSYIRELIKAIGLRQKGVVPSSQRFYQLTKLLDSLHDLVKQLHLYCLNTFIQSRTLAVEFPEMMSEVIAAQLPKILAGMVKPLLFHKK
Procedure, shortened: (§1)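 Mature virgin ICR mice, 10-12 weeks old, mated overnight; vaginal plug marks day 1. Oral RU486 0.5 mg (~15 mg/kg), alone or with test compound (mg/mouse), on days 2-4. Compounds in ethanol diluted with corn oil, 0.1 mL. Oil controls. Necropsy on day 8 to count corpora lutea and implantation sites and to score pregnancy. Student t-test.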

[2] = target: T1, Progesterone receptor (Mus musculus); test: Effect on pregnancy in mice as corpora lutea at 0.5 mg/mouse dose with simultaneous 0.5 mg RU-486 dose; type: functional, organism-based; procedure, shortened: as §1
[3] = target: T1, Progesterone receptor (Mus musculus); test: Effect on pregnancy in mice as implantation at 0.5 mg/mouse dose with simultaneous 0.5 mg RU-486 dose; type: functional; procedure, shortened: as §1
[4] = target: T1, Progesterone receptor (Mus musculus); test: Effect on pregnancy in mice as number pregnant/mated at 0.5 mg/mouse dose with simultaneous 0.5 mg RU-486 dose; out of 16; type: functional; procedure, shortened: as §1
[5] = target: T1, Progesterone receptor (Mus musculus); test: Effect on pregnancy in mice as implantation at 1 mg/mouse dose with simultaneous 0.5 mg RU-486 dose; type: functional; procedure, shortened: as §1
[6] = target: T1, Progesterone receptor (Mus musculus); test: Effect on pregnancy in mice as corpora lutea at 3 mg/mouse dose with simultaneous 0.5 mg RU-486 dose; type: functional, organism-based; procedure, shortened: as §1
[7] = target: T1, Progesterone receptor (Mus musculus); test: Effect on pregnancy in mice as implantation at 30 mg/mouse dose with simultaneous 0.5 mg RU-486 dose; type: functional; procedure, shortened: as §1
[8] = target: T1, Progesterone receptor (Mus musculus); test: Effect on pregnancy in mice as corpora lutea at 10 mg/mouse dose with simultaneous 0.5 mg RU-486 dose; type: functional, organism-based; procedure, shortened: as §1
[9] = target: T1, Progesterone receptor (Mus musculus); test: Effect on pregnancy in mice as number pregnant/mated at 30 mg/mouse dose with simultaneous 0.5 mg RU-486 dose; out of 10; type: functional; procedure, shortened: as §1
[10] = target: T1, Progesterone receptor (Mus musculus); test: Effect on pregnancy in mice as corpora lutea at 30 mg/mouse dose with simultaneous 0.5 mg RU-486 dose; type: functional, organism-based; procedure, shortened: as §1
[11] = target: T1, Progesterone receptor (Mus musculus); test: Effect on pregnancy in mice as implantation at 10 mg/mouse dose with simultaneous 0.5 mg RU-486 dose; type: functional; procedure, shortened: as §1
[12] = target: T1, Progesterone receptor (Mus musculus); test: Effect on pregnancy in mice as percent pregnant at 30 mg/mouse dose with simultaneous 0.5 mg RU-486 dose; type: functional; procedure, shortened: as §1
[13] = target: T1, Progesterone receptor (Mus musculus); test: Effect on pregnancy in mice as percent pregnant at 10 mg/mouse dose with simultaneous 0.5 mg RU-486 dose; type: functional; procedure, shortened: as §1
[14] = target: T1, Progesterone receptor (Mus musculus); test: Effect on pregnancy in mice as percent pregnant at 3 mg/mouse dose with simultaneous 0.5 mg RU-486 dose; type: functional; procedure, shortened: as §1
[15] = target: T1, Progesterone receptor (Mus musculus); test: Effect on pregnancy in mice as number pregnant/mated at 3 mg/mouse dose with simultaneous 0.5 mg RU-486 dose; out of 12; type: functional; procedure, shortened: as §1
[16] = target: T1, Progesterone receptor (Mus musculus); test: Effect on pregnancy in mice as number pregnant/mated at 1 mg/mouse dose with simultaneous 0.5 mg RU-486 dose; out of 10; type: functional; procedure, shortened: as §1
[17] = target: T1, Progesterone receptor (Mus musculus); test: Effect on pregnancy in mice as number pregnant/mated at 10 mg/mouse dose with simultaneous 0.5 mg RU-486 dose; out of 10; type: functional; procedure, shortened: as §1
[18] = target: T1, Progesterone receptor (Mus musculus); test: Effect on pregnancy in mice as implantation at 3 mg/mouse dose with simultaneous 0.5 mg RU-486 dose; type: functional; procedure, shortened: as §1
[19] = target: T1, Progesterone receptor (Mus musculus); test: Effect on pregnancy in mice as corpora lutea at 1 mg/mouse dose with simultaneous 0.5 mg RU-486 dose; type: functional, organism-based; procedure, shortened: as §1
[20] = target: T1, Progesterone receptor (Mus musculus); test: Effect on pregnancy in mice as percent pregnant at 1 mg/mouse dose with simultaneous 0.5 mg RU-486 dose; type: functional; procedure, shortened: as §1
[21] = target: T1, Progesterone receptor (Mus musculus); test: Effect on pregnancy in mice as number pregnant/mated at 1 mg/mouse dose with simultaneous 0.5 mg RU-486 dose; out of 11; type: functional; procedure, shortened: as §1
[22] = target: T1, Progesterone receptor (Mus musculus); test: Effect on pregnancy in mice as number pregnant/mated at 3 mg/mouse dose with simultaneous 0.5 mg RU-486 dose; out of 9; type: functional; procedure, shortened: as §1

Pregnant [1]: 18.8%
Corpora lutea [2]: 13.4
Implants [3]: 3.3
No. pregnant/mated [4]: 3
SMILES: CC#C[C@]1(O)CC[C@H]2[C@@H]3CCC4=CC(=O)CCC4=C3[C@@H](c3ccc(N(C)C)cc3)C[C@@]21C

Implants [5]: 1.2
Corpora lutea [6]: 13.6
Implants [7]: 6.7
Corpora lutea [8]: 12.3
No. pregnant/mated [9]: 5
Corpora lutea [10]: 10.7
Implants [11]: 1.4
Pregnant [12]: 50%
Pregnant [13]: 10%
Pregnant [14]: 16.7%
No. pregnant/mated [15]: 2
No. pregnant/mated [16]: 1
No. pregnant/mated [17]: 1
Implants [18]: 2.6
Corpora lutea [19]: 11.7
Pregnant [20]: 10%
SMILES: CC#C[C@]1(O)CC[C@H]2[C@@H]3CCC4=CC(=O)CCC4=C3[C@@H](c3ccc(N(C)C)cc3)C[C@@]21C.CC(=O)O[C@]1(C(C)=O)CC[C@H]2[C@@H]3C[C@H](C)C4=CC(=O)CC[C@]4(C)[C@H]3CC[C@@]21C

Implants [5]: 12
Corpora lutea [6]: 14.1
No. pregnant/mated [21]: 10
Pregnant [14]: 100%
No. pregnant/mated [22]: 9
Implants [18]: 13.7
Corpora lutea [19]: 14.1
Pregnant [20]: 91%
SMILES: CC#C[C@]1(O)CC[C@H]2[C@@H]3CCC4=CC(=O)CCC4=C3[C@@H](c3ccc(N(C)C)cc3)C[C@@]21C.CC1=CC(C)(C)Nc2ccc3c(c21)C(c1cccc(Cl)c1)Oc1ccc(F)cc1-3
